Data from ChEMBL document CHEMBL3745614, “Potent and selective N-(4-sulfamoylphenyl)thiourea-based GPR55 agonists” (Eur J Med Chem, 2016).

What was measured:
[1] = target: T1, Fatty-acid amide hydrolase 1 (Homo sapiens) (UniProt O00519); assay: Inhibition of human FAAH expressed in African green monkey COS-7 cell membranes using [3H]-AEA as substrate assessed as residual activity at 10 uM preincubated for 10 mins followed by substrate addition measured after 10 mins by liquid scintillation counting analysis relative to control
T1 sequence (whole entry): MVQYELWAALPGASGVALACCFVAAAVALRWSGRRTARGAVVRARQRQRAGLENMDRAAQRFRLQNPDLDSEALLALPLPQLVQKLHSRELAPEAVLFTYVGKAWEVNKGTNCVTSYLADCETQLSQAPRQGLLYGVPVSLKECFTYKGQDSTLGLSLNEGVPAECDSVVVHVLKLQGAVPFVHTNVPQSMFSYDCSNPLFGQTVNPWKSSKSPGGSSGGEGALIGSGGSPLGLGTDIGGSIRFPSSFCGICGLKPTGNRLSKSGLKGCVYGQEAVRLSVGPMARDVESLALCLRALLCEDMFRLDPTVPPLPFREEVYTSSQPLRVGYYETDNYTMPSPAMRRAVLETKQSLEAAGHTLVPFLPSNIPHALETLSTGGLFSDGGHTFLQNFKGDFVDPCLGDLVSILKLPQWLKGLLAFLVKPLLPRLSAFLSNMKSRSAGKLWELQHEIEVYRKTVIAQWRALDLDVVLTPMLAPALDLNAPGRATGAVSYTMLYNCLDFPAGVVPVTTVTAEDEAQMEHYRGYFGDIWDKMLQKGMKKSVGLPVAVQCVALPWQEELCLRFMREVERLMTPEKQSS
Procedure, shortened: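 Membranes of COS-7 cells overexpressing hFAAH, 1 μg protein per incubation. Substrate 20 μM AEA including 10 nM [3H]AEA (60 Ci/mmol). Compounds tested at 10 μM.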

[2] = target: Cannabinoid receptor 1 (Homo sapiens) (UniProt P21554); assay: Agonist activity at CBR1 (unknown origin) assessed as [35S]GTPgammaS binding at 10 uM by […] assay relative to control; assay type: functional
Cannabinoid receptor 1 (Homo sapiens), sequence (P21554 whole entry): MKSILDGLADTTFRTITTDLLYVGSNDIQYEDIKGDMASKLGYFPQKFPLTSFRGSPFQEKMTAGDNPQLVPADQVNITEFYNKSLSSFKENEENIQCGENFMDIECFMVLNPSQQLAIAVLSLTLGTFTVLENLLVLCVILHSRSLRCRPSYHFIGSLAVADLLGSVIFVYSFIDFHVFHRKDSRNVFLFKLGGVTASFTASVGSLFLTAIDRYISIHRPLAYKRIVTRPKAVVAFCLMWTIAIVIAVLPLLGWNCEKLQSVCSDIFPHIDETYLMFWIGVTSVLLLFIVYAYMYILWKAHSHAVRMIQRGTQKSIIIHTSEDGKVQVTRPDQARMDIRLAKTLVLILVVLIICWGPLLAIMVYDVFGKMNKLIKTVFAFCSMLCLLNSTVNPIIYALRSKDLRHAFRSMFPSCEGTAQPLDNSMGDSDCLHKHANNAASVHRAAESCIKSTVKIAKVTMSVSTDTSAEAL

[3] = target: T2, Monoacylglycerol lipase ABHD6 (Homo sapiens) (UniProt Q9BV23); assay: Inhibition of human ABHD6 expressed in […] cells using 2-AG as substrate assessed as glycerol liberation at 10 uM preincubated for 30 mins followed by 2-AG addition measured for 90 mins by fluorescent glycerol assay relative to control; assay type: cell-based; set-up: scale not given: the % may be the effect or the level left
T2 sequence (whole entry): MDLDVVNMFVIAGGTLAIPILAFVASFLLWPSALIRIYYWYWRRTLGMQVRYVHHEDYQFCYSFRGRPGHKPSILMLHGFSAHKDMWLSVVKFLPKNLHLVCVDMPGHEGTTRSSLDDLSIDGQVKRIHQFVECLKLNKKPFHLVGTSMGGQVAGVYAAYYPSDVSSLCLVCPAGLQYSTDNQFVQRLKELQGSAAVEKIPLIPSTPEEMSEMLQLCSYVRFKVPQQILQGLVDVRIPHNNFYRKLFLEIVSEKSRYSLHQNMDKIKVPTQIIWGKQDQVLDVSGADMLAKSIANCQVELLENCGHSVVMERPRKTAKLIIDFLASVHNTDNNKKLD
Procedure, shortened: (§1)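 Lysates of HEK293 cells transiently overexpressing hABHD6 or hABHD12, 0.3 μg protein/well. Pretreated 30 min with DMSO or compound, then 2-AG added (12.5 μM final). Glycerol release coupled enzymatically to H2O2-dependent resorufin formation; fluorescence (ex 530/em 590 nm) followed kinetically for 90 min.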

[4] = target: T3, Lysophosphatidylserine lipase ABHD12 (Homo sapiens) (UniProt Q8N2K0); assay: Inhibition of human ABHD12 expressed in […] cells using 2-AG as substrate assessed as glycerol liberation at 10 uM preincubated for 30 mins followed by 2-AG addition measured for 90 mins by fluorescent glycerol assay relative to control; assay type: cell-based; set-up: scale not given: the % may be the effect or the level left; procedure, shortened: as §1
T3 sequence (whole entry): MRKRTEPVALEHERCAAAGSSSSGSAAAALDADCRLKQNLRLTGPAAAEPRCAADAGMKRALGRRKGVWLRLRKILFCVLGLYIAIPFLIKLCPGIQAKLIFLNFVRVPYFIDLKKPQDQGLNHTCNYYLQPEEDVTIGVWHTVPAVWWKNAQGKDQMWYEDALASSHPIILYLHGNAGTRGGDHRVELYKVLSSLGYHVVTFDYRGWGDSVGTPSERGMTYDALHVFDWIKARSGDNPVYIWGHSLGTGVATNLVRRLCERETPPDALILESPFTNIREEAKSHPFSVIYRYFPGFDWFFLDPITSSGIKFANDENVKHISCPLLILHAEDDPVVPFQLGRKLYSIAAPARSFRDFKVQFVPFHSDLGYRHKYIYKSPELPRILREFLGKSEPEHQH

[5] = target: T4, G-protein coupled receptor 55 (Homo sapiens, UniProt Q9Y2T6); assay: Agonist activity at human GPR55 expressed in CHOK1 cells at 10 uM by pathHunter beta-arrestin assay relative to control; assay type: cell-based; settings: CHO-K1
T4 sequence (Q9Y2T6 whole entry): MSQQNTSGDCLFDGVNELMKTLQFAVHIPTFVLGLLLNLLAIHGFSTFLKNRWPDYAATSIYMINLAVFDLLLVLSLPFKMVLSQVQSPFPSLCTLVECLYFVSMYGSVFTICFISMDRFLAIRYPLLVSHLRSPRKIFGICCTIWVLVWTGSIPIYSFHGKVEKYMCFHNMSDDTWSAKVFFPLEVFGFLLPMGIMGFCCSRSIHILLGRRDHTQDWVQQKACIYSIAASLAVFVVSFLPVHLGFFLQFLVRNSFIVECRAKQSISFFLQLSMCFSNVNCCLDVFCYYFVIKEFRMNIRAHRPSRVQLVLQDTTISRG
Procedure, shortened: (§2)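 PathHunter eXpress GPR55 CHO-K1 β-arrestin kit run per the kit protocol, compounds screened at 10 μM. Luminescence read and expressed as percentage of the signal from bovine liver LPI at 1 μM. Mean with range of two experiments, each done in duplicate.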

[6] = target: T4, G-protein coupled receptor 55; assay: Agonist activity at human GPR55 expressed in HEK293 cells assessed as calcium signalling by fura 2-based digital epifluorescence microscopy; assay type: functional, cell-based
Procedure, shortened: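 HEK293 cells stably expressing GPR55, grown on poly-L-lysine coated glass coverslips and serum-starved overnight. Compounds applied by bath perfusion in HEPES-buffered saline at 30-32 °C. Single-cell fura 2 ratiometric imaging (350/380 nm) every 5 s. Peak responses pooled from 24 cells (12 random cells from each of two experiments) per concentration; EC50 with 95% CI from concentration-response curves. ARA-LPI used as reference agonist.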

[7] = target: T5, Monoglyceride lipase (Homo sapiens) (UniProt Q99685); assay: Inhibition of human MGL expressed in […] cells using 2AG as substrate assessed as residual activity at 10 uM preincubated for 10 mins followed by substrate addition measured after 10 mins by HPLC analysis; assay type: cell-based
T5 sequence (whole entry): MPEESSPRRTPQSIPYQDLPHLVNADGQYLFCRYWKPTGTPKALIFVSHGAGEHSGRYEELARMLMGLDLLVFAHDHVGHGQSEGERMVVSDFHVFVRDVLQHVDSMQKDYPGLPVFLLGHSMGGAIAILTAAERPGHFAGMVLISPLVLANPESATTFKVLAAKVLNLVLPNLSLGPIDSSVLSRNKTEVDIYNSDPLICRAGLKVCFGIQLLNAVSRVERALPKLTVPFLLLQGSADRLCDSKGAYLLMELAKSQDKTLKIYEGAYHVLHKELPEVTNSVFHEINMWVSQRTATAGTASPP
Procedure, shortened: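 Lysates of HEK cells overexpressing hMGL, 2.5 μg protein per incubation, substrate at 50 μM. Compounds tested at 10 μM.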

[8] = target: Cannabinoid receptor 1 (Homo sapiens) (UniProt P21554); assay: Antagonist activity at human CBR1 assessed as [35S]GTPgammaS binding at 10 uM by radiometric assay relative to control; set-up: scale not given: the % may be the effect or the level left
[9] = target: Cannabinoid receptor 2 (Homo sapiens) (UniProt P34972); assay: Agonist activity at CBR2 (unknown origin) assessed as [35S]GTPgammaS binding at 10 uM by […] assay relative to control; assay type: functional
Cannabinoid receptor 2 (Homo sapiens), sequence (P34972 whole entry): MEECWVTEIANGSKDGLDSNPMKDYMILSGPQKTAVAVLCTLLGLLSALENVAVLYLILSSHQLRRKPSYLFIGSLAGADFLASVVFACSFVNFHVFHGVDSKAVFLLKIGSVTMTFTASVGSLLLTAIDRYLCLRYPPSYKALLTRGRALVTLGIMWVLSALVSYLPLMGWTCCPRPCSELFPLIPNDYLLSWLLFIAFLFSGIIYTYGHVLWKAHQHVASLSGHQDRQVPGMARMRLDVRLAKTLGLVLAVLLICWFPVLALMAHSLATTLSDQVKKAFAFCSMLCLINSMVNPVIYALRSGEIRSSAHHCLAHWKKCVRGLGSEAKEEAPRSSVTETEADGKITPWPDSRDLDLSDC

[10] = target: Cannabinoid receptor 2 (Homo sapiens) (UniProt P34972); assay: Antagonist activity at human CBR2 assessed as [35S]GTPgammaS binding at 10 uM by […] assay relative to control; assay type: functional; set-up: scale not given: the % may be the effect or the level left
[11] = target: T4, G-protein coupled receptor 55; assay: Agonist activity at human GPR55 expressed in CHOK1 cells at 10 uM by pathHunter beta-arrestin assay relative to LPI; assay type: cell-based; settings: CHO-K1; procedure, shortened: as §2
[12] = target: T2, Monoacylglycerol lipase ABHD6 (Homo sapiens); assay: Inhibition of human ABHD6 expressed in […] cells using 2-AG as substrate assessed as glycerol liberation at 1 uM preincubated for 30 mins followed by 2-AG addition measured for 90 mins by fluorescent glycerol assay relative to control; assay type: cell-based; set-up: scale not given: the % may be the effect or the level left; procedure, shortened: as §1

Activity [1] [%]	Activity [2] [%]	Activity [3] [%]	Activity [4] [%]	Activity [5] [%]	EC50 [6] [nM]	Activity [7] [%]	Activity [8] [%]	Activity [9] [%]	Activity [10] [%]	Activity [11] [%]	Activity [12] [%]	SMILES
106	97	86	86	291	5.6	97	94	93	83	197		O=C(NC(=S)Nc1ccc(S(=O)(=O)NCc2ccccc2)cc1)c1ccc(-c2ccccc2)cc1
107	96	88	82	99		98	101	94	97	66		CC(=O)NS(=O)(=O)c1ccc(NC(=S)NC(=O)c2cccc3ccccc23)cc1
103	93	66	78	91		93	95	90	92	62	102	COc1ccc(C(=O)NC(=S)Nc2ccc(S(=O)(=O)NC(C)C)cc2)cc1
34	147	85	84	150		94	119	95	89			NS(=O)(=O)c1ccc(NC(=S)NC(=O)c2ccc(-c3ccccc3)cc2)cc1
95	96	97	83	134		104	78	90	100	91		CCCCc1ccc(NS(=O)(=O)c2ccc(NC(=S)NC(=O)c3ccc(-c4ccccc4)cc3)cc2)cc1
101	101	76	81	218	218	97	91	101	95	148		CN1CCN(S(=O)(=O)c2ccc(NC(=S)NC(=O)c3ccc(-c4ccccc4)cc3)cc2)CC1
92	95	74	72	176		96	80	100	105			C=CCN(CC=C)S(=O)(=O)c1ccc(NC(=S)NC(=O)c2ccc(-c3ccccc3)cc2)cc1
89	93	93	82	231		105	84	94	101	158		O=C(NC(=S)Nc1ccc(S(=O)(=O)Nc2ccc(Cl)cc2)cc1)c1ccc(-c2ccccc2)cc1
96	128	67	77	252	176	103	91	85	85	172	103	CCCNS(=O)(=O)c1ccc(NC(=S)NC(=O)c2ccc(-c3ccccc3)cc2)cc1
103	100	78	78	263	6.2	104	95	90	96	178		O=C(NC(=S)Nc1ccc(S(=O)(=O)Nc2ccccc2)cc1)c1ccc(-c2ccccc2)cc1
103	100	81	88	99		99	98	96	92	67		CC(=O)NS(=O)(=O)c1ccc(NC(=S)NC(=O)c2ccc(C(C)C)cc2)cc1
					20.2							CCCCC/C=C\C/C=C\C/C=C\C/C=C\CCCC(=O)OC[C@@H](O)COP(=O)(O)O[C@@H]1[C@@H](O)[C@H](O)[C@@H](O)[C@H](O)[C@@H]1O
97	103	59	74	105		89	88	88	100	70	106	Cc1ccc(C(=O)NC(=S)Nc2ccc(S(=O)(=O)NC(C)C)cc2)c(Br)c1
54	105	79	74	148	55.7	93	96	90	96	101		CN(C)S(=O)(=O)c1ccc(NC(=S)NC(=O)c2ccc(-c3ccccc3)cc2)cc1
